ChEMBL document CHEMBL3745596, “Chlorophenoxy aminoalkyl derivatives as histamine H(3)R ligands and antiseizure agents” (Bioorg Med Chem, 2016)
Activity calls are given as the source filed them.

Columns and labels:
Mus musculus [1] = assay: Neurotoxicity in CF1 albino mouse at 100 mg/kg, ip after 4 hrs by rotarod test; assay type: toxicity, organism-based; conditions: in vivo
In short: (§1)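 Rotarod neurotoxicity in male albino CF-1 mice dosed ip with compound suspended in 0.5% methylcellulose. Animal placed on a 1 inch diameter knurled plastic rod rotating at 6 rpm. Neurotoxicity scored when the animal falls off three times within 1 min. Readout is number of animals toxic/number tested at the stated time after dosing. TD50 with 95% confidence interval from the quantitative study.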

Mus musculus [2] = assay: Anticonvulsant activity in CF1 albino mouse assessed as protection against maximal electroshock-induced seizure at 100 mg/kg, ip after 0.5 hrs; assay type: functional, organism-based
In short: (§2)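 Male CF-1 mice dosed ip as suspension in 0.5% methylcellulose. Corneal electrodes deliver 60 Hz alternating current, 50 mA for […], after a drop of 0.5% tetracaine HCl in 0.9% NaCl per eye. Protection means abolition of hindlimb tonic extension; scored as protected/tested, or ED50 with 95% confidence interval.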

Histamine H3 receptor = Histamine H3 receptor (Homo sapiens, UniProt Q9Y5N1); assay: Displacement of [3H]-Nalpha-methylhistamine from human recombinant histamine H3 receptor expressed in HEK293 cells after 90 mins; assay type: cell-based
Mus musculus [3] = assay: Anticonvulsant activity in CF1 albino mouse assessed as protection against subcutaneous pentetrazole-induced seizure at 300 mg/kg, ip after 0.5 hrs; assay type: functional, organism-based
In short: (§3)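 Male CF-1 mice, ip in 0.5% methylcellulose; pentetrazole at CD97 (85 mg/kg) injected subcutaneously in a loose fold of neck skin. Observed 30 min; absence of even a threshold seizure (single clonic spasm lasting at least 5 s) counted as protection. Scored protected/tested, or ED50.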

Mus musculus [4] = assay: Anticonvulsant activity in ip dosed CF1 albino mouse assessed as protection against maximal electroshock-induced seizure after 0.25 hrs; assay type: functional; in short: as §2
Rattus norvegicus [5] = assay: Neurotoxicity in Sprague-Dawley rat at 30 mg/kg, ip after 0.5 hrs by rotarod test; assay type: toxicity, organism-based; conditions: in vivo
In short: (§4)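 Male Sprague–Dawley rats given compound ip as a suspension in 0.5% methylcellulose, groups of four. Rotarod: 1 inch knurled rod at 6 rpm; three falls within 1 min counts as neurotoxic. Scored as number toxic/number tested at pretreatment times between 0.25 and 4 h, or at the stated time.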

Rattus norvegicus [6] = assay: Neurotoxicity in Sprague-Dawley rat at 30 mg/kg, ip after 2 hrs by rotarod test; assay type: toxicity, organism-based; conditions: in vivo; in short: as §4
Rattus norvegicus [7] = assay: Protective index, ratio of TD50 for ip dosed Sprague-Dawley rat to ED50 for ip dosed Sprague-Dawley rat assessed as protection against maximal electroshock-induced seizure after 1 hr; assay type: functional
In short: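 PI = TD50/ED50. Male CF-1 mice or male Sprague–Dawley rats given compound ip as 0.5% methylcellulose suspension. MES: 60 Hz corneal current, 50 mA mice or 150 mA rats, for […] after tetracaine eye drops; protection is abolition of hindlimb tonic extension.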

Mus musculus [8] = assay: Neurotoxicity in CF1 albino mouse at 3 mg/kg, ip after 0.5 hrs by rotarod test; assay type: toxicity, organism-based; conditions: in vivo; in short: as §1
Mus musculus [9] = assay: Neurotoxicity in ip dosed CF1 albino mouse after 0.25 hrs by rotarod test; assay type: toxicity, organism-based; conditions: in vivo
In short: as §1, with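 “dosing.” for “dosing. TD50 with 95% confidence interval from the quantitative study.”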

Mus musculus [10] = assay: Neurotoxicity in CF1 albino mouse at 30 mg/kg, ip after 0.5 hrs by rotarod test; assay type: toxicity, organism-based; conditions: in vivo; in short: as §1
Rattus norvegicus [11] = assay: Anticonvulsant activity in Sprague-Dawley rat assessed as protection against pilocarpine-induced convulsive status epilepticus at 50 mg/kg, ip; assay type: functional, organism-based
In short: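 Male Sprague Dawley rats (150–180 g) dosed ip, pilocarpine 50 mg/kg ip given; compound dosed immediately at first behavioral Stage 3 seizure or 30 min later. Number protected from Racine Stage 3 or greater seizures recorded.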

Mus musculus [12] = assay: Neurotoxicity in CF1 albino mouse at 30 mg/kg, ip after 0.25 to 4 hrs by rotarod test; assay type: toxicity, organism-based; conditions: in vivo; in short: as §1
Rattus norvegicus [13] = assay: Anticonvulsant activity in Sprague-Dawley rat assessed as protection against maximal electroshock-induced seizure at 30 mg/kg, po; assay type: functional
Mus musculus [14] = assay: Anticonvulsant activity in CF1 albino mouse assessed as protection against subcutaneous pentetrazole-induced seizure at 100 mg/kg, ip after 0.5 hrs; assay type: functional, organism-based; in short: as §3
Mus musculus [15] = assay: Anticonvulsant activity in CF1 albino mouse assessed as protection against subcutaneous pentetrazole-induced seizure at 30 mg/kg, ip after 0.5 hrs; assay type: functional, organism-based; in short: as §3
Mus musculus [16] = assay: Anticonvulsant activity in CF1 albino mouse assessed as protection against maximal electroshock-induced seizure at 3 mg/kg, ip after 0.5 hrs; assay type: functional, organism-based; in short: as §2
Mus musculus [17] = assay: Anticonvulsant activity in CF1 albino mouse assessed as protection against subcutaneous pentetrazole-induced seizure at 30 mg/kg, ip after 4 hrs; assay type: functional, organism-based; in short: as §3
Mus musculus [18] = assay: Neurotoxicity in CF1 albino mouse at 300 mg/kg, ip after 4 hrs by rotarod test; assay type: toxicity, organism-based; conditions: in vivo; in short: as §1
Rattus norvegicus [19] = assay: Neurotoxicity in ip dosed Sprague-Dawley rat after 0.5 hrs by rotarod test; assay type: toxicity, organism-based; conditions: in vivo
Rattus norvegicus [20] = assay: Anticonvulsant activity in ip dosed Sprague-Dawley rat assessed as protection against subcutaneous pentetrazole-induced seizure after 0.5 hrs; assay type: functional
Rattus norvegicus [21] = assay: Neurotoxicity in Sprague-Dawley rat at 30 mg/kg, ip after 1 hr by rotarod test; assay type: toxicity, organism-based; conditions: in vivo; in short: as §4
Rattus norvegicus [22] = assay: Anticonvulsant activity in Sprague-Dawley rat assessed as protection against maximal electroshock-induced seizure at 30 mg/kg, ip after 0.5 hrs; assay type: functional, organism-based
Rattus norvegicus [23] = assay: Anticonvulsant activity in ip dosed Sprague-Dawley rat assessed as protection against maximal electroshock-induced seizure after 1 hr; assay type: functional
Rattus norvegicus [24] = assay: Neurotoxicity in Sprague-Dawley rat at 30 mg/kg, ip after 4 hrs by rotarod test; assay type: toxicity, organism-based; conditions: in vivo; in short: as §4
Mus musculus [25] = assay: Anticonvulsant activity in ip dosed CF1 albino mouse assessed as protection against subcutaneous pentetrazole-induced seizure after 0.25 hrs; assay type: functional; in short: as §3
Mus musculus [26] = assay: Protective index, ratio of TD50 for ip dosed CF1 albino mouse to ED50 for ip dosed CF1 albino mouse assessed as protection against maximal electroshock-induced seizure after 0.25 hrs; assay type: functional
Mus musculus [27] = assay: Anticonvulsant activity in CF1 albino mouse assessed as protection against maximal electroshock-induced seizure at 100 mg/kg, ip after 4 hrs; assay type: functional, organism-based; in short: as §2
Mus musculus [28] = assay: Anticonvulsant activity in CF1 albino mouse assessed as protection against maximal electroshock-induced seizure at 30 mg/kg, ip after 4 hrs; assay type: functional, organism-based; in short: as §2
Rattus norvegicus [29] = assay: Anticonvulsant activity in Sprague-Dawley rat assessed as protection against maximal electroshock-induced seizure at 30 mg/kg, ip after 1 hr; assay type: functional, organism-based
Rattus norvegicus [30] = assay: Neurotoxicity in Sprague-Dawley rat at 30 mg/kg, ip after 0.25 hrs by rotarod test; assay type: toxicity, organism-based; conditions: in vivo; in short: as §4
Mus musculus [31] = assay: Analgesic activity in mouse assessed as inhibition of formalin-induced paw licking behavior at 16 mg/kg, ip after 0.25 hrs; assay type: functional, organism-based
In short: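 Male albino mice, ip in 0.5% methylcellulose; 0.5% formalin injected sub-dermally into right hindpaw plantar surface 0.25 h after dosing. Paw licking observed for the first 2 min of each 5-min epoch up to 40 min after dosing; cumulative licking duration compared with vehicle-pretreated group, acute and inflammatory phases.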

Chain of Histamine H3 receptor (Q9Y5N1 whole entry): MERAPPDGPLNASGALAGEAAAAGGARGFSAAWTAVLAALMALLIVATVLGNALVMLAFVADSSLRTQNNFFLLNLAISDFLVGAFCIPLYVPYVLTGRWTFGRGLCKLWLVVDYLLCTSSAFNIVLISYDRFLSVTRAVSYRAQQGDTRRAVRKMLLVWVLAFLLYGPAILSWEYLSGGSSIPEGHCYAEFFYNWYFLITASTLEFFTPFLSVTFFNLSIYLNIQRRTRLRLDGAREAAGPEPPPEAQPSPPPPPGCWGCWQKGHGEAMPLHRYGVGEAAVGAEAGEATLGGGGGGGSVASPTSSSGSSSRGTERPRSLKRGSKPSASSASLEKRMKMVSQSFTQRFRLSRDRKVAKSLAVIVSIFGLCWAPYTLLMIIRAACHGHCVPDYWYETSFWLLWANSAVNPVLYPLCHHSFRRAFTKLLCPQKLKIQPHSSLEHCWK

Which results are given for `CC1CCCN(CCCCCCCOc2ccc(Cl)cc2)C1.O=C(O)C(=O)O` (configuration not stated)?
Activity (Mus musculus [1]): Non-toxic; Activity (Mus musculus [2]): Active; Ki (Histamine H3 receptor): 180 nM; Activity (Mus musculus [3]): inactive; ED50 (Mus musculus [4]): 16.1 mg/kg; Activity (Rattus norvegicus [5]): Non-toxic; Activity (Rattus norvegicus [6]): Non-toxic; Ratio TD50/ED50 (Rattus norvegicus [7]): 3.8; Activity (Mus musculus [8]): Non-toxic; TD50 (median neurotoxic dose) (Mus musculus [9]): 48.28 mg/kg; Activity (Mus musculus [10]): Non-toxic; Activity (Rattus norvegicus [11]): inactive; Activity (Mus musculus [12]): Non-toxic; Activity (Rattus norvegicus [13]): 25%; Activity (Mus musculus [14]): inactive; Activity (Mus musculus [15]): inactive; Activity (Mus musculus [16]): inactive; Activity (Mus musculus [17]): inactive; Activity (Mus musculus [18]): Non-toxic; ED50 (Rattus norvegicus [19]): 50.35 mg/kg; ED50 (Rattus norvegicus [20]): > 50 mg/kg; Activity (Rattus norvegicus [21]): Non-toxic; Activity (Rattus norvegicus [22]): Active; ED50 (Rattus norvegicus [23]): 13.2 mg/kg; Activity (Rattus norvegicus [24]): Non-toxic; ED50 (Mus musculus [25]): > 47 mg/kg; Ratio TD50/ED50 (Mus musculus [26]): 3; Activity (Mus musculus [27]): Active; Activity (Mus musculus [28]): Active; Activity (Rattus norvegicus [29]): Active; Activity (Rattus norvegicus [30]): Non-toxic; Activity (Mus musculus [31]): inactive
